For orientation: EC50 means the concentration at which the effect is half-maximal. A word on the ED50: it is the midpoint of the dose-response relation. Higher therefore signals a need for a large dose.

The results in this text go back to ChEMBL document CHEMBL1126766 (J Med Chem, 1993).

Bounds are passed on as bounds.

Holding throughout (assay type): functional
Assay [1] addresses T1, Vanilloid receptor (Rattus norvegicus, UniProt Q9ERZ8+Q9WUD2+O35433). Briefly: In vitro effective concentration for [Ca2+] uptake into dorsal root ganglia neurones in culture.
The species named for another assay is Mus musculus. Put plainly: Effective analgesic dose in mouse tail-flick latency assay.
The next assay is filed under the species Cavia porcellus. Put plainly: Effective concentration for guinea pig ileum contraction in an in vitro assay.
The target of assay [2] is T1, Vanilloid receptor. Put plainly: In vitro effective concentration for Ca++ uptake into dorsal root ganglia neurones in culture. In outline:
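Uptake of 45Ca2+ tracer into cultured dorsal root ganglion neurones, evoked by the applied agonist analogues. Potency is expressed as EC50 in μM, reported ± an error term. Full assay details are held in an earlier paper of the series.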

Consider `COc1cc(CNC(=O)CCCCCN)ccc1O.O=C(O)C(F)(F)F`, for which the EC50 on Vanilloid receptor [1] is more than 100 µM.
`COc1cc(CNC(=O)/C=C/c2ccc(N(C)C)cc2)ccc1O` registered a concentration giving a half-maximal response (EC50) at Vanilloid receptor [1] of 4.39 µM.
In turn, `COc1cc(CNC(=O)/C=C/c2ccc(Cl)cc2Cl)ccc1O` yielded an EC50 at Vanilloid receptor [1] of 0.62 µM.
In the case of `CCCCCC/N=C(\S)NCc1ccc(O)c(OC)c1`, the EC50 on Vanilloid receptor [1] came out at 0.18 µM; in the assay listed under Cavia porcellus, 180 nM. For the same molecule, the 50% effect level in the assay listed under Mus musculus (ED50) was put at a dose of 12.5 µmol/kg.
`COc1cc(CNC(=O)C#Cc2ccc(Cl)cc2)ccc1O` yielded an EC50 at Vanilloid receptor [1] of 4.1 µM.
`COc1cc(C/N=C(/N)S)ccc1O` returned a half-maximal effective concentration (EC50) on Vanilloid receptor [1] of more than 100 µM.
`CCCCCCCCCC/N=C(\S)NCc1ccc(O)c(OC)c1` had an EC50 at Vanilloid receptor [2] of 0.11 µM.
`COc1cc(CC(=O)NCCc2ccc(Cl)cc2)ccc1O`: the EC50 on Vanilloid receptor [1] was found to be 0.66 µM.
For the molecule `CCCC/N=C(\S)NCc1ccc(O)c(OC)c1`, the EC50 came to 9.48 µM on Vanilloid receptor [1] and 3400 nM in the assay listed under Cavia porcellus. In the assay listed under Mus musculus, the ED50 is more than 50 µmol/kg.
Regarding `CCCCCCCC/N=C(\S)NCc1ccc(O)c(OC)c1`, the EC50 on Vanilloid receptor [2] (read-out: EC50) worked out at 0.06 µM; in the assay filed under Cavia porcellus, 60 nM. The molecule also showed an ED50 in the assay filed under Mus musculus of 3.2 µmol/kg.
At Vanilloid receptor [2], `COc1cc(C/N=C(\S)NC(c2ccccc2)(c2ccccc2)c2ccccc2)ccc1O` registered a concentration for a half-maximal effect (EC50) of more than 100 µM.
On the same count and under the same terms, next, `CCCCCCCC/C=C/CCCCCCC/N=C(\S)NCc1ccc(O)c(OC)c1`: more than 100 µM.
`COCCOCC(=O)NCc1ccc(O)c(OC)c1`: the EC50 at Vanilloid receptor [1] was more than 100 µM.
The same measure, in the same setting: next, `COc1cc(CNC(=O)/C=C/c2ccc(NC=O)cc2)ccc1O`: 1000 µM.
Take `COCCOCCOCC(=O)NCc1ccc(O)c(OC)c1`: the EC50 on Vanilloid receptor [1] is more than 100 µM.
The molecule `COc1cc(CNC(=O)CBr)ccc1O` registered an EC50 at Vanilloid receptor [2] of more than 100 µM.
At Vanilloid receptor [1], `COc1cc(C/N=C(\S)NC(c2ccccc2)c2ccccc2)ccc1O` came in with a concentration for a half-maximal effect (EC50) of 0.27 µM.
Still for that read-out and setting: next, `COc1cc(C/N=C(\S)NC2[C@H]3C[C@@H]4C[C@@H](C[C@H]2C4)C3)ccc1O` (stereo partly drawn): 1.08 µM; `COc1cc(CNC(=O)/C=C/c2ccccc2)ccc1O`: 11.8 µM.
For `CCCCCCCCCCCCCCCCCC/N=C(\S)NCc1ccc(O)c(OC)c1`, the EC50 on Vanilloid receptor [2] is 8.1 µM.
For the molecule `COc1cc(CNC(=O)/C=C/c2ccc(I)cc2)ccc1O`, the concentration for a half-maximal effect (EC50) on Vanilloid receptor [1] was 0.35 µM.
Take `COc1cc(CNC(=O)/C=C\c2ccc(Cl)cc2)ccc1O`: on Vanilloid receptor [1], the EC50 came to 50.1 µM.
`COc1cc(CNC(=O)CCCCCNC(=O)OC(C)(C)C)ccc1O` had an EC50 on Vanilloid receptor [1] of 79.8 µM.
For the molecule `CCCCCCCCCCCCCCCCCC(=O)NCc1ccc(O)c(OC)c1`, the EC50 on Vanilloid receptor [2] was more than 100 µM.
`CCCCCCCCCCCC/N=C(\S)NCc1ccc(O)c(OC)c1` had an EC50 on Vanilloid receptor [2] of 0.16 µM.
On Vanilloid receptor [1], `COc1cc(CNC(=O)CCc2ccccc2)ccc1O` displayed an EC50 of 45.26 µM.
The molecule `COc1cc(CNC(=O)/C=C/c2ccc(-c3ccccc3)cc2)ccc1O` showed a half-maximal effective concentration (EC50) on Vanilloid receptor [1] of 0.24 µM.
Same read-out and setting: next, `COc1cc(CNC(=O)CCc2ccc([N+](=O)[O-])cc2)ccc1O`: 21 µM.
At Vanilloid receptor [1], `COc1cc(CNC(=O)/C=C/c2ccc(C#N)cc2)ccc1O` came in with a concentration for a half-maximal effect (EC50) of 26.5 µM.
As for `COc1cc(CNC(=O)CCc2ccc(N=[N+]=[N-])cc2)ccc1O`, the concentration giving a half-maximal response (EC50) at Vanilloid receptor [2] turned out to be 4.2 µM.
For `COCCOCCOCC(=O)NCCCCCCCCCCC(=O)NCc1ccc(O)c(OC)c1`, the 50% effective concentration (EC50) on Vanilloid receptor [2] was more than 100 µM.
In turn, `COc1cc(CNC(=O)/C=C/c2ccc([N+](=O)[O-])cc2)ccc1O` registered an EC50 at Vanilloid receptor [2] of 4.58 µM.
With `CCCCC/N=C(\S)NCc1ccc(O)c(OC)c1`, the 50% effective concentration (EC50) was determined as 1.96 µM at Vanilloid receptor [1] and 1800 nM in the assay filed under Cavia porcellus. In the assay filed under Mus musculus, this molecule showed an ED50 of more than 50 µmol/kg.
On Vanilloid receptor [1], `COc1cc(CNC(=O)/C=C/c2ccc(Cl)cc2)ccc1O` returned a half-maximal effective concentration (EC50) of 1.24 µM.
In the case of `CCCCCCC/N=C(\S)NCc1ccc(O)c(OC)c1`, the half-maximal effective concentration (EC50) at Vanilloid receptor [2] is 0.29 µM; in the assay filed under Cavia porcellus, 100 nM. In the assay filed under Mus musculus, the ED50 was found to be 15 µmol/kg.
Molecule `COc1cc(CNC(=O)/C=C/c2cccc(Cl)c2)ccc1O` showed a 50% effective concentration (EC50) at Vanilloid receptor [1] of 2.58 µM.
As for `CCCCCCCCCCCCCCCC/N=C(\S)NCc1ccc(O)c(OC)c1`, the concentration for a half-maximal effect (EC50) at Vanilloid receptor [2] is more than 100 µM.
`COc1cc(CNC(=O)CCl)ccc1O` showed an EC50 on Vanilloid receptor [2] of more than 100 µM.
In the case of `COc1cc(CNC(=O)CCc2ccc(O)cc2)ccc1O`, the EC50 on Vanilloid receptor [1] is more than 100 µM.
Regarding `CCCCCCCC/C=C/CCCCCCCC(=O)NCc1ccc(O)c(OC)c1`, the half-maximal effective concentration (EC50) at Vanilloid receptor [2] was 0.36 µM.
On the same count and under the same terms, next, `CCCCCCCCC/N=C(\S)NCc1ccc(O)c(OC)c1`: 0.1 µM; `COc1cc(CNC(=O)CCCCCCCCCCC(=O)O)ccc1O`: more than 100 µM.
Consider `COc1cc(CNC(=O)Cc2ccc(Cl)cc2)ccc1O`, for which the EC50 at Vanilloid receptor [1] was determined as 7.77 µM.
Turning to `COc1cc(CNC(=O)CCc2ccc(Cl)cc2)ccc1O`, the EC50 at Vanilloid receptor [1] came out at 3.09 µM.
In turn, `COc1cc(CNC(=O)CCCC/C=C/C(C)C)ccc1O` [CAPSAICIN] gave an ED50 in the assay filed under Mus musculus of 15 µmol/kg.
On Vanilloid receptor [1], `COc1cc(CNC(=O)CCCCCCC(C)C)ccc1O` [DIHYDROCAPSAICIN] returned a concentration for a half-maximal effect (EC50) of 0.19 µM.
`CCCCCCCCC(=O)NCc1ccc(O)c(OC)c1` [NONIVAMIDE]: the EC50 at Vanilloid receptor [2] (read-out: EC50) was found to be 0.55 µM.
On Vanilloid receptor [2], `CCCCCCCC/C=C\CCCCCCCC(=O)NCc1ccc(O)c(OC)c1` [OLVANIL] had a half-maximal effective concentration (EC50) of 0.17 µM.
